High-throughput results (PubChem)
The list is not random: actives were taken first. Their share in the collection is about 8.8%.
RORa activator: RORA (human) activation. P35398. activation, % at 10 µM. CHO-K1 Gal4-RORA LBD luciferase reporter, luminescence; percent increase over mock-subtracted basal signal. 65,000 compounds, 1.5% hits;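 active means activation above the mean of all tested compounds plus 3 SD, cut at about 49% in these data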;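 further: 0% = DMSO-treated RORA cells and 100% = added signal equal to DMSO minus mock-transfected cells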
S1P3 agonist: S1P3 (human) receptor agonism | Q99500 | 60,000 compounds, 0.1% hits | S1P3 NFAT-BLA reporter cells, FRET ratio; relative to 1 µM S1P, basal subtracted | activation, % at 4.5 µM;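 active means activation above the screen-wide mean plus 3 SD, cut at about 4.5% in these data, passing the limit was not always enough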
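Measure – % activation relative to 1 µM S1P (100%), per plate · System – stable CHO line with human S1P3, Gα16, NFAT-BLA reporter · Timing – cells plated overnight, compound 4 h 37 °C, substrate 2 h RT · Technique – fluorescent BLA substrate, ex 405 nm, em 460/535 nm ratio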
M1 antag: M1 muscarinic receptor (rat) antagonism; P08482; CHO-M1 cells, Fluo-4 calcium, ACh EC80 antagonist mode; active compounds read low; B-score at 10 µM; 64,000 compounds, 3.4% hits; AID 628;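 active means calcium fluorescence response, raw or row-and-column corrected B-score, differing from the plate sample mean either way at a set confidence level, mostly lower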
S1P1 ag pot: activates or potentiates agonism at human S1P1 receptor; P21453; S1P1 CRE-bla cells, forskolin, beta-lactamase FRET, potentiator mode; S1P1 agonist co-added at EC20, 2 nM; 100% = saturating reference agonist, 0% = basal; activation, % at 9.5 µM; 56,000 compounds, 0.57% hits;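 active means activation above a cutoff set at the mean activation of all tested compounds plus 3 SD, cut at about 54% in these data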;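 further: forskolin at 4 µM as EC80 and the EC20 agonist is SEW2871; 100% = SEW2871 at its EC100 plus forskolin at EC80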
SF-1 act: activates the human nuclear receptor SF-1. activation, % at 10 µM. CHO-K1 Gal4-SF-1 LBD luciferase reporter; % increase over DMSO SF-1-specific signal. Q13285. 65,000 compounds, 1.9% hits;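 active means activation above the mean activation of all tested compounds plus 3 SD, cut at about 50% in these data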
Target sequence (Q13285 whole entry, looked up, the tested form may be a part): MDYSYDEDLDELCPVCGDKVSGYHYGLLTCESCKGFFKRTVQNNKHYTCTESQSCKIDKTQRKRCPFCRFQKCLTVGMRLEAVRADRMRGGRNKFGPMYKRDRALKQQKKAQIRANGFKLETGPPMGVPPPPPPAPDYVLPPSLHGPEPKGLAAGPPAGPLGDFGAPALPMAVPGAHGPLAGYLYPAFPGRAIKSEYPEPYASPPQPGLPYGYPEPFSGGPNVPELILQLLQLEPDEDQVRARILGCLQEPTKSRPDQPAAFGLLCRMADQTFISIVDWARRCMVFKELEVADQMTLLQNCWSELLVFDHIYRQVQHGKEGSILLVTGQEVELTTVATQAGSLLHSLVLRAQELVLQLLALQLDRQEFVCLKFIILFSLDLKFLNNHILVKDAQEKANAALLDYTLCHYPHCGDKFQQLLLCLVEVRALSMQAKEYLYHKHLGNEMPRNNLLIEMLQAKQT
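System: CHO-K1 cells with Gal4–hSF-1 LBD chimera plus Gal4-driven luciferase; quantity: 4,000 CHO-K1 cells per well; compound: one dose, 10 µM compound, 1% DMSO; times: 20 h compound treatment, 37 °C; measured by: SteadyLite luciferase luminescence; read-out: percent activation versus DMSO; benchmarks: DMSO and mock-transfected background; replicates: one test per compound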
M1 agonist: M1 muscarinic receptor agonism | CHO-M1 cells, Fluo-4 calcium fluorescence, agonist mode; active compounds read high | B-score at 10 µM | 64,000 compounds, 3% hits;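 active means fluorescence rise, raw or as B-score row- and column-corrected plate score, outside the 99.7% band of its plate's samples, either direction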
* = called active by the depositor.

Results for COc1ccccc1N/C(N)=N/c1nc(CSc2ccc(C)cc2)cc(=O)[nH]1 ?
RORa activator: 6.2; S1P3 agonist: -1.3; S1P1 ag pot: 58.8*; SF-1 act: -29.1

What do the screens show for `CCOC(=O)Cn1cc(C(=O)c2ccco2)c2ccccc21`?
RORa activator: -6.9; S1P3 agonist: -1.6; M1 antag: 0.704; S1P1 ag pot: -2.0; SF-1 act: 8.9; M1 agonist: 0.116

How did COc1cc2cc(C(c3nnnn3C3CCCC3)N(C)C3CCCCC3)c(=O)[nH]c2cc1OC (stereo not given) do in these assays?
RORa activator: 28.0; S1P3 agonist: 0.4; M1 antag: 0.844; S1P1 ag pot: -5.7; SF-1 act: 9.8; M1 agonist: 0.349

What do the screens show for `COc1ccc(Cc2nnc(NC(=O)c3ccco3)s2)cc1OC`?
RORa activator: -11.3; S1P3 agonist: 0.1; M1 antag: 0.134; S1P1 ag pot: -30.8; SF-1 act: 4.1; M1 agonist: -1.12

Results for O=C(CSc1nc2ccccc2[nH]1)N1CCN(c2ccc(F)cc2)CC1 ?
RORa activator: 2.8; S1P3 agonist: -1.4; M1 antag: 0.274; S1P1 ag pot: -2.4; SF-1 act: 2.1; M1 agonist: 0.396

Results for CCC(=O)Nc1ccc(NC(=O)c2ccccn2)cn1 ?
RORa activator: 65.4*; S1P3 agonist: -1.0; M1 antag: 0.18; S1P1 ag pot: 17.4; SF-1 act: 39.1; M1 agonist: 0.036

Results for CCc1nnc(NC(=O)C(C)N2C(=O)C3C4C=CC(C4)C3C2=O)s1 (stereo not given) ?
RORa activator: -4.0; S1P3 agonist: 0.0; M1 antag: 0.116; S1P1 ag pot: -4.8; SF-1 act: 5.3; M1 agonist: -0.101

Results for O=C(Nc1ccccc1)c1ccc2nc(-c3ccco3)c(-c3ccco3)nc2c1 ?
RORa activator: -20.9; S1P3 agonist: -1.3; M1 antag: -0.108; SF-1 act: 3.8; M1 agonist: 0.912

Results for Cc1nc(Nc2nc(=O)c3ccccc3n2C)nc2c(C)cccc12 ?
RORa activator: 0.4; S1P3 agonist: -0.3; M1 antag: 0.625; S1P1 ag pot: -25.9; SF-1 act: -12.1; M1 agonist: 1.65

What do the screens show for `O=C(NC1CCCCCC1)c1ccc(N2CCCC2=O)cc1`?
RORa activator: 29.4; S1P3 agonist: -0.2; M1 antag: -0.0288; S1P1 ag pot: 21.6; SF-1 act: 53.6*; M1 agonist: 0.324

Results for Cc1ccc(-c2nc3cccnc3s2)cc1NC(=O)c1ccco1 ?
RORa activator: 21.0; S1P3 agonist: -0.6; M1 antag: 0.428; S1P1 ag pot: -11.5; SF-1 act: 59.0*; M1 agonist: -0.768

How did Cc1nnc(SC(C)C(=O)Nc2ccc3c(c2)OCCO3)s1 (stereo not given) do in these assays?
RORa activator: 21.1; S1P3 agonist: 1.0; M1 antag: 1.19; S1P1 ag pot: -2.1; SF-1 act: 7.5; M1 agonist: -0.483

What do the screens show for `CN(C)c1nc2sc3c(c2c(=O)n1C)CC(C)(C)OC3`?
RORa activator: -18.4; S1P3 agonist: -2.2; M1 antag: -0.185; S1P1 ag pot: -17.6; SF-1 act: 7.4; M1 agonist: -2.33

What do the screens show for `O=C(CN1C(=O)CCC1=O)Nc1nc(-c2nc3ccccc3s2)cs1`?
RORa activator: 86.8*; S1P3 agonist: 0.2; M1 antag: 0.965; S1P1 ag pot: 17.8; SF-1 act: 105.7*; M1 agonist: 1.12

How did O=c1c(-c2ccc(Cl)cc2)[n+]([O-])c2ccccc2n1O do in these assays?
RORa activator: -12.5; S1P3 agonist: -0.2; M1 antag: -0.711; S1P1 ag pot: -0.9; SF-1 act: -5.3; M1 agonist: 28.3*

How did Cc1cc(NC(=O)c2cncc(Br)c2)n(-c2ccccn2)n1 do in these assays?
RORa activator: -16.2; M1 antag: -0.528; SF-1 act: -8.4; M1 agonist: -0.427

How did CN(C)C(=O)CSc1nnc(C23CC4CC(CC(C4)C2)C3)o1 do in these assays?
RORa activator: 18.3; S1P3 agonist: -0.6; M1 antag: 1.06; SF-1 act: 88.3*; M1 agonist: 0.358

Results for O=C1Nc2cc(Cl)cnc2N2CCCC12 (stereo not given) ?
RORa activator: 9.2; S1P3 agonist: 0.1; M1 antag: -0.0344; S1P1 ag pot: 4.4; SF-1 act: 20.0; M1 agonist: 13.2*

How did CCc1nc(Nc2ccc(N3CCN(C(C)=O)CC3)cc2)c2oc3ccccc3c2n1 do in these assays?
RORa activator: 12.5; S1P3 agonist: 0.1; M1 antag: -1.13; S1P1 ag pot: -35.3; SF-1 act: 53.4*; M1 agonist: 1.2

How did CCSc1nnc(NC(=O)c2cccnc2)s1 do in these assays?
RORa activator: 40.9; S1P3 agonist: 0.1; M1 antag: 1.67; S1P1 ag pot: -25.9; SF-1 act: 13.3; M1 agonist: 0

Results for O=C(Nc1ccc(-c2cn3ccsc3n2)cc1)c1ccc(F)c(S(=O)(=O)N2CCOCC2)c1 ?
RORa activator: 42.5; S1P3 agonist: 0.2; M1 antag: -0.291; S1P1 ag pot: -28.1; SF-1 act: 57.1*; M1 agonist: -0.737

What do the screens show for `O=C(NCCN1CCCC1)c1cc(-c2ccncc2)nc2ccc(S(=O)(=O)N3CCOCC3)cc12`?
RORa activator: -2.7; S1P3 agonist: -0.8; M1 antag: 0.0543; S1P1 ag pot: -6.9; SF-1 act: -6.2; M1 agonist: -1.25

How did COC(=O)CSc1nnc([C@H](Cc2ccccc2)NC(=O)OC(C)(C)C)o1 do in these assays?
RORa activator: -8.3; S1P3 agonist: 0.2; M1 antag: -0.168; S1P1 ag pot: -6.5; SF-1 act: 2.6; M1 agonist: -0.212

Results for CSCCNC(=O)c1ccc(C(C)(C)C)cc1 ?
RORa activator: 73.1*; S1P3 agonist: -1.1; M1 antag: 0.0631; SF-1 act: 72.7*; M1 agonist: -0.834

Results for Nc1c(C(=O)NCCN2CCOCC2)c2nc3ccccc3nc2n1CCc1ccccc1 ?
RORa activator: 32.0; S1P3 agonist: 7.9*; M1 antag: 0.171; S1P1 ag pot: -97.2; SF-1 act: -15.7; M1 agonist: 0.596

Results for O=C(Nc1ccc(Cl)cc1)N1CCC(c2nc(-c3cccs3)no2)CC1 ?
RORa activator: -1.1; S1P3 agonist: -1.6; M1 antag: 0.00768; S1P1 ag pot: 34.6; SF-1 act: 6.0; M1 agonist: -2.47*

Results for CCOC(=O)CNC(=O)c1sc(NC(=O)c2ccccc2F)nc1C ?
RORa activator: 29.1; S1P3 agonist: -0.4; M1 antag: 0.474; S1P1 ag pot: 13.9; SF-1 act: 53.2*; M1 agonist: -1.77

What do the screens show for `CCCS(=O)(=O)N1CCCC(C(=O)NCCN(C)Cc2ccccc2)C1` (stereo not given)?
RORa activator: -14.8; S1P3 agonist: -0.1; M1 antag: -1.39; S1P1 ag pot: -5.3; SF-1 act: 7.9; M1 agonist: 0.412

How did COC(=O)c1c(NC(=O)c2ccc(C)o2)sc2c1CCCCC2 do in these assays?
RORa activator: 33.8; S1P3 agonist: -1.2; S1P1 ag pot: -24.4; SF-1 act: 52.2*
